Shown are actives, neighbours in structure and some others; about 0.72% of the full set was active somewhere.
hIAP block: blocks human intestinal alkaline phosphatase. P09923. purified IAP, CDP-Star luminescence, 30 min. inhibition, % at 10 µM. hit rate 0.12% among 330,000. AID 2544;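 active = inhibition reaching a set limit with compound at 10 µM in the primary screen, cut at about 35% in these data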;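 also: plate controls were DMSO wells with enzyme for no effect and no-enzyme buffer wells for full effect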
Target sequence (P09923 whole entry, looked up): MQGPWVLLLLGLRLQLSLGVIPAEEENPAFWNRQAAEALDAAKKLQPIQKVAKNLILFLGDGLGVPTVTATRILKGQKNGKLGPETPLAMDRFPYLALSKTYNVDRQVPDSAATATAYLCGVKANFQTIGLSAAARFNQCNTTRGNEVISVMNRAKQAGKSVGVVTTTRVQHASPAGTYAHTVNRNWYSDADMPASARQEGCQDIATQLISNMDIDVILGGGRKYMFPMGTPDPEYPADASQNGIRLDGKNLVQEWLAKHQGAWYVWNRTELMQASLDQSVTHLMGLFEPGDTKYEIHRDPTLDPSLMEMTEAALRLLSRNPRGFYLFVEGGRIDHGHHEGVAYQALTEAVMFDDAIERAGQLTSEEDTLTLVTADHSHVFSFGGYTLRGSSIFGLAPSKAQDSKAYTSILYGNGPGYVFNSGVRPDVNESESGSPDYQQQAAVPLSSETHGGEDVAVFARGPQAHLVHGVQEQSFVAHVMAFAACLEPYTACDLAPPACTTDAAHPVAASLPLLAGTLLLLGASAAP
bIAP inhibitor: blocks bovine intestinal alkaline phosphatase activity; purified bovine IAP, CDP-star luminescence, 30 min; 190,000 tested, under 10 active; inhibition, % at 20 µM;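 active = over 50% inhibition of intestinal alkaline phosphatase at 20 µM in the single-dose screen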
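Assay system – bovine IAP enzyme · Quantity – bovine IAP at 1/65,000,000 final dilution · Detection – CDP-star luminescence signal · Times – 30 min reaction at room temperature · Also added – CDP-star substrate at 30 µM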
mIAP inh: blocks mouse intestinal alkaline phosphatase; purified mouse IAP, CDP-Star luminescence, 30 min; inhibition, % at 10 µM; hit rate 0.2% among 330,000; AID 2806;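 active = inhibition of at least 40% at 10 µM in the primary screen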;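 also: plate controls were DMSO with enzyme for no effect and no enzyme wells for full effect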
hIAP activ: increases human intestinal alkaline phosphatase activity; P09923; purified human IAP, CDP-Star luminescence, 30 min; stronger effect = higher value; 1 = vehicle-only enzyme, 0 = enzyme-free background; activation factor at 10 µM; hit rate 0.16% among 330,000;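 active = activation factor of the enzyme at least 2-fold when tested at 20 µM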
mIAP act: mouse IAP activation. AID 2805. muIAP, CDP-Star luminescence, 30 min; stronger effect = higher value; 1 = vehicle-only enzyme signal, 0 = enzyme-free wells. activation factor at 10 µM. hit rate 0.24% among 330,000;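 active = activation factor of at least 2 at 20 µM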
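System: mouse IAP enzyme. Reagent: CDP-Star chemiluminescent phosphatase substrate. Benchmarks: DMSO wells, no-enzyme wells. Times: 30 min enzyme-substrate-compound incubation at room temperature. Detection: luminescence from enzymatic CDP-Star hydrolysis. Doses: test compounds delivered from DMSO solution.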
bIAP activator: intestinal alkaline phosphatase (bovine) activation | hit rate 0.17% among 200,000 | activation factor at 20 µM | AID 1016 | purified bovine IAP, CDP-star luminescence, 30 min; stronger effect = higher value; fold of DMSO-control signal, blank-subtracted;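 active = activation factor of 2 or more at 20 µM, a signal rise over negative controls twice the positive control's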
hIAP act conf: human IAP activation confirmation; shares compounds with hIAP activ; purified IAP, CDP-Star luminescence, 30 min; stronger effect = lower value; activation (%Activity, negative = activation), % at 8.3 µM; hit rate 10% among 880;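 active = at least twofold enzyme activation in any of six single-dose repeats, which the averaged readout prints as negative percent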
* = called active by the depositor; x = no result shown.

SMILES	hIAP block	bIAP inhibitor	mIAP inh	hIAP activ	mIAP act	bIAP activator	hIAP act conf
COC(=O)C(N)Cc1ccc(O)c(O)c1 (stereo unspecified)	20.8	16.6	24.2	0.792	0.758	0.8	x
COc1ccc(C)cc1S(=O)(=O)n1nc(C)cc1C	-13.3	-8.1	4.9	1.13	0.951	1.1	x
CCCN1C(=O)/C(=C2/C=Cc3ccccc3N2CC)SC1=S	38.3*	4.1	34.0	0.617	0.66	1	5.7
COc1c(C)cccc1C(=O)NC(=S)Nc1ccccc1N1CCCC1	35.1*	x	11.3	0.649	0.887	x	-33.5
CC(NC(=S)NC1CCC(C(C)(C)C)CC1)c1ccccc1 (stereo unspecified)	-101.0	x	-347.9	2.01*	4.48*	x	-111.3*
Cc1ccccc1Nc1scc(-c2ccc(Cl)cc2)[n+]1-c1ccccc1C	x	6.6	x	x	x	0.9	x
O=C(c1ccccc1)c1ccc(NCCCn2ccnc2)c([N+](=O)[O-])c1	-3.6	x	10.3	1.04	0.897	x	x
C[C@@H](OC(=O)c1[nH]cnc1C(=O)NCc1ccc(CNC(=O)OC(C)(C)C)cc1)c1ccccc1	-61.3	x	-9.9	1.61	1.1	x	x
CCOC(=O)c1cc(CC)sc1/N=C/C1=C(O)CC(C)(C)CC1=O	0.8	-23.4	-1.3	0.992	1.01	1.2	x
O=C1Nc2ccccc2/C1=N\N=C\c1ccc(O)c(O)c1	35.0*	x	36.4	0.65	0.636	x	61.5
CCN(CC)C(=O)c1ccc(/C=C/c2c[nH]c3ccccc23)[n+](C)c1	-1.7	-0.4	10.4	1.02	0.896	1	x
O=C(NCCCN1CCOCC1)C(=O)N/N=C/c1ccccc1O	-100.4	x	-18.3	2*	1.18	x	28.4
O=C(Nn1cnc2ccccc2c1=O)c1ccc(Cl)c([N+](=O)[O-])c1	18.2	x	2.4	0.818	0.976	x	x
O=C(CNc1ccc(F)cc1Cl)Nc1cccc(S(=O)(=O)N2CCCCC2)c1	-14.2	x	-89.4	1.14	1.89	x	x
COc1ccc(NC(=O)NNC(=O)c2cc3ccccc3cc2O)cc1	-133.6	x	6.3	2.34*	0.937	x	3.6
COc1ccccc1/C=C/C=N/n1c(-c2cc(C)[nH]n2)n[nH]c1=S	-111.2	0.3	-0.9	2.11*	1.01	1	10.7
CC(C)(Oc1ccc(-c2ccco2)cc1)C(=O)O	2.2	0.6	8.2	0.978	0.918	1	x
Cc1ccc(-c2[nH]ncc2C(=O)c2cccc(F)c2)c(O)c1	-104.8	x	4.2	2.05*	0.958	x	5.6
C[C@@H](C(=O)Nc1ccc2ccccc2c1)[C@H]1C[C@]1(C)[C@H](NC(=O)OCc1ccccc1)c1ccccc1	-2.3	8.3	-49.5	1.02	1.5	0.9	x
CCOC(=O)/C(N=Nc1sc(C(=O)OCC)c(C)c1C(=O)OCC)=C(\C)O	16.5	19.4	11.9	0.835	0.881	0.8	x
CCc1nn(CC(=O)NC(C)CCc2ccccc2)c(=O)c2cc3cc(F)ccc3n12 (stereo unspecified)	-119.7	x	-11.5	2.2*	1.11	x	-58.7
c1ccc(Nc2ccnc(Nc3ccccc3)n2)cc1	-177.0	x	-10.7	2.77*	1.11	x	-43.5*
CC(C)CN(C(=O)CSc1nc2ccccc2c(=O)n1C)C1CCS(=O)(=O)C1 (stereo unspecified)	-31.5	x	-21.2	1.31	1.21	x	x
CCC(NC(=S)NC1CCCCC1)c1ccc(C(C)C)cc1 (stereo unspecified)	-310.7	x	-467.0	4.11*	5.67*	x	-24.1*
CCCCOc1cccc(C2/C(=C(\O)c3ccc4c(c3)OCCO4)C(=O)C(=O)N2CCN2CCOCC2)c1 (stereo unspecified)	42.4*	x	-0.8	0.576	1.01	x	-90.6*
SMILES	hIAP block	bIAP inhibitor	mIAP inh	hIAP activ	mIAP act	bIAP activator	hIAP act conf
N#CC(C#N)=NNc1ccc([N+](=O)[O-])cc1	35.2*	x	33.6	0.648	0.664	x	-62.0
NC(=O)c1c(/N=C/c2cccs2)sc2c1CCCC2	15.0	x	0.2	0.85	0.998	x	x
Cc1ccc(CN2CC(C(=O)N(C)CC(=O)Nc3cccc(F)c3)CC2=O)cc1 (stereo unspecified)	9.5	x	5.9	0.905	0.941	x	x
COc1ccc(F)cc1S(=O)(=O)n1nc(C)cc1C	39.6*	x	2.5	0.604	0.975	x	-61.6
COC(=O)c1c(NC(=O)C2CC2)sc(C(=O)Nc2ccccc2)c1C	8.6	5.2	3.9	0.914	0.961	0.9	x
CCCn1c(N)c(C(c2ccc(C(=O)OC)cc2)N2CCN(c3ccccc3)CC2)c(=O)[nH]c1=O (stereo unspecified)	-1.3	-44.8	-18.3	1.01	1.18	1.4	x
COc1cccc(N2CCN(C(=O)CCNS(=O)(=O)c3ccc(F)c(F)c3)CC2)c1	0.2	x	-12.1	0.998	1.12	x	x
O=C(N/N=C\c1ccc(O)c([N+](=O)[O-])c1)C1COc2ccccc2O1 (stereo unspecified)	-10.2	x	3.6	1.1	0.964	x	x
CCOC(=O)c1ccc(NC(=O)Nc2ccc(F)cc2)cc1	3.5	21.6	-153.5	0.965	2.54*	0.8	x
COc1ccc(OC)c(NC(=O)c2cc(-c3cc(C)c(C)cc3O)n[nH]2)c1	-116.7	x	-0.6	2.17*	1.01	x	6.0
CC(C)(C)OC(=O)N1CCN(C(=O)c2[nH]cnc2C(=O)Nc2nccs2)CC1	-121.8	x	1.1	2.22*	0.989	x	-27.6
O=C1c2ccccc2C(=O)N1Cc1ccc2c(c1)OCO2	-100.4	7.8	-5.0	2*	1.05	0.9	-25.7
COc1ccc(C=C2C(=O)c3ccccc3C2=O)cc1O	44.7*	x	23.4	0.553	0.766	0.3	56.2
CCOCCCNC(=O)CCC(=O)NNc1nc2ccccc2c2nc(-c3ccccc3)nn12	-109.0	7.7	16.6	2.09*	0.834	0.9	48.4
Cc1[nH]c2ccccc2c1C(=O)C(=O)Nc1ccc2c(c1)OCO2	28.5	x	10.8	0.715	0.892	x	x
CCN1CCc2c(OCC(=O)Nc3ccc4c(c3)OCCO4)cccc2C1=O	-15.1	1.6	-19.8	1.15	1.2	1	x
CCN1C(=O)/C(=c2\o/c(=C3\C=Cc4ccccc4N3CC)c(=O)n2CC)SC1=S	x	38.0	x	x	x	0.6	x
COc1ccc(C(=O)NC(C)CCc2ccccc2)c(O)c1 (stereo unspecified)	8.2	x	1.7	0.918	0.983	x	x
O=C(NC1CCCCC1)C(c1ccncc1)N(C(=O)c1ccco1)c1ccc(F)cc1 (stereo unspecified)	-1.2	x	-1.6	1.01	1.02	x	x
O=C(Nc1ccc(NC(=O)c2ccc(Cl)c(S(=O)(=O)N3CCOCC3)c2)cc1)c1ccccc1	-15.1	x	-5.7	1.15	1.06	x	x
Cc1ccc(N(CC(N)=O)C2SC(=O)N(C)C2=O)cc1 (stereo unspecified)	64.6*	-6.0	9.2	0.354	0.908	1.1	-76.3

Bioassay records from PubChem.
